Drawing on ChEMBL document CHEMBL1156360, “New phenylpropanoid esters of sucrose from Polygonum lapathifolium” (J Nat Prod, 2001), this text covers viability and Activity for ten molecules.

What all share (format): cell-based
Data set [1] can be described thus: Cytotoxicity against human Raji cells assessed as cell viability at 500 molar ratio by Trypan blue method. The settings on record: read-out: Activity. The essentials:
(§1)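 Raji cells (1×10^6/mL) given n-butyric acid (4 mmol), TPA (32 pmol = 20 ng per mL, in DMSO) and test compound in DMSO, then held at 37 °C for 48 h. Dose is the mol ratio of compound to TPA. Viability of the treated cells was scored by Trypan Blue staining.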

A short description of data set [2]: Cytotoxicity against human Raji cells assessed as cell viability at 100 molar ratio by Trypan blue method. The settings on record: read-out: Activity. The method in brief: as §1
In data set [3] the test system is Raji. In words: Inhibition of 12-O-tetradecanoylphorbol-13-acetate-induced EBV-early antigen activation in human Raji cells at 1000 molar ratio relative to TPA. The settings on record: human gammaherpesvirus 4. The arrangement: scale not given: the % may be the effect or the level left. The essentials: (§2)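 Raji cells (virus nonproducer, 1×10^6/mL) were cultured 48 h at 37 °C in 1 mL medium with n-butyric acid (4 mmol), TPA inducer (32 pmol = 20 ng in DMSO) and compound in DMSO. Dose is the mol ratio to TPA. EA-positive cells on smears were found by indirect immunofluorescence using NPC patient serum. Triplicate assays; induction is given relative to the butyric acid + TPA control (100%).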

The subject of data set [4] is Raji. In words: Inhibition of 12-O-tetradecanoylphorbol-13-acetate-induced EBV-early antigen activation in human Raji cells at 500 molar ratio relative to TPA. The settings on record: human gammaherpesvirus 4. More on the design: scale not given: the % may be the effect or the level left. The method in brief:
as §2

A short description of data set [5]: Cytotoxicity against human Raji cells assessed as cell viability at 1000 molar ratio by Trypan blue method. The settings on record: read-out: Activity. The essentials:
as §1

Data set [6] has as its system Raji. As to the kind of experiment: Inhibition of 12-O-tetradecanoylphorbol-13-acetate-induced EBV-early antigen activation in human Raji cells at 10 molar ratio relative to TPA. The arrangement: scale not given: the % may be the effect or the level left. The settings on record: human gammaherpesvirus 4. The method in brief: as §2
Data set [7] relates to Raji. As to the kind of experiment: Inhibition of 12-O-tetradecanoylphorbol-13-acetate-induced EBV-early antigen activation in human Raji cells at 100 molar ratio relative to TPA. The arrangement: scale not given: the % may be the effect or the level left. The settings on record: human gammaherpesvirus 4. The method in brief: as §2
Data set [8] in a line: Cytotoxicity against human Raji cells assessed as cell viability at 10 molar ratio by Trypan blue method. The settings on record: read-out: Activity. The essentials:
as §1

As to `O=C(/C=C/c1ccc(O)cc1)OC[C@H]1O[C@@](COC(=O)/C=C/c2ccc(O)cc2)(O[C@H]2O[C@H](CO)[C@@H](O)[C@H](O)[C@H]2O)[C@@H](OC(=O)/C=C/c2ccc(O)cc2)[C@@H]1O` [HYDROPIPEROSIDE], the viability at 500 molar ratio in data set [1] is above 80%. For the same molecule, the viability at 100 molar ratio in data set [2] is above 80%. Besides, the Activity in data set [3] came out at 10.6%; in data set [4], 39.6%; in data set [6], 100%; in data set [7], 71.5%. Also, in data set [5], the viability at 1000 molar ratio worked out at 70%. In data set [8], the viability at 10 molar ratio was above 80%.

Regarding `COc1cc(/C=C/C(=O)OC[C@H]2O[C@H](O[C@]3(COC(=O)/C=C/c4ccc(O)c(OC)c4)O[C@H](COC(=O)/C=C/c4ccc(O)cc4)[C@@H](O)[C@@H]3OC(=O)/C=C/c3ccc(O)cc3)[C@H](O)[C@@H](O)[C@@H]2O)ccc1O` [LAPATHOSIDE A], the viability at 500 molar ratio in data set [1] was above 80%. Besides, in data set [2], the viability at 100 molar ratio was above 80%. The Activity in data set [3] was found to be 10%; in data set [4] it was 37.2%; in data set [6], 95%; in data set [7] it was 70.9%. Also, the viability at 1000 molar ratio in data set [5] came out at 70%. For the same molecule, the viability at 10 molar ratio in data set [8] is above 80%.

Take `CC[C@H](CC[C@@H](C)[C@H]1CC[C@H]2[C@@H]3CC=C4C[C@@H](O[C@@H]5O[C@H](CO)[C@@H](O)[C@H](O)[C@H]5O)CC[C@]4(C)[C@H]3CC[C@]12C)C(C)C` [SITOGLUSIDE]: the viability at 500 molar ratio in data set [1] was above 80%. Also, the viability at 100 molar ratio in data set [2] was above 80%. Moreover, the Activity in data set [3] was 14.8%; in data set [4], 45.7%; in data set [6], 100%; in data set [7], 73.9%. Moreover, the viability at 1000 molar ratio in data set [5] is 60%. Moreover, in data set [8], the viability at 10 molar ratio is above 80%.

Turning to `COc1cc(/C=C/C(=O)OC[C@H]2O[C@H](O[C@]3(COC(=O)/C=C/c4ccc(O)cc4)O[C@H](COC(=O)/C=C/c4ccc(O)cc4)[C@@H](O)[C@@H]3OC(=O)/C=C/c3ccc(O)cc3)[C@H](O)[C@@H](O)[C@@H]2O)ccc1O` [VANICOSIDE B], the viability at 500 molar ratio in data set [1] was above 80%. The viability at 100 molar ratio in data set [2] was above 80%. The Activity in data set [3] was 11.8%; in data set [4], 40.9%; in data set [6], 100%; in data set [7] it was 70%. Besides, the viability at 1000 molar ratio in data set [5] came out at 70%. The viability at 10 molar ratio in data set [8] was above 80%.

Take `Oc1cc(O)c2c(c1)O[C@@H](c1ccc(O)c(O)c1)[C@H](O)C2` [(-)-CATECHIN]: the viability at 500 molar ratio in data set [1] is above 80%. In addition, the viability at 100 molar ratio in data set [2] is above 80%. The Activity in data set [3] is 11.3%; in data set [4] it was 41.3%; in data set [6], 100%; in data set [7], 75.8%. The viability at 1000 molar ratio in data set [5] amounted to 70%. The viability at 10 molar ratio in data set [8] is above 80%.

Consider `COc1cc(/C=C/C(=O)OC[C@H]2O[C@@](COC(=O)/C=C/c3ccc(O)c(OC)c3)(O[C@H]3O[C@H](COC(=O)/C=C/c4ccc(O)c(OC)c4)[C@@H](O)[C@H](O)[C@H]3O)[C@@H](OC(=O)/C=C/c3ccc(O)cc3)[C@@H]2O)ccc1O` [LAPATHOSIDE B], for which the viability at 500 molar ratio in data set [1] was above 80%. Besides, the viability at 100 molar ratio in data set [2] is above 80%. Also, the Activity in data set [3] is 26.8%; in data set [4], 51.6%; in data set [6], 100%; in data set [7], 77.9%. In data set [5], the viability at 1000 molar ratio was 60%. Also, in data set [8], the viability at 10 molar ratio is above 80%.

For the molecule `O=C(/C=C/c1ccc(O)cc1)OC[C@H]1O[C@@](CO)(O[C@H]2O[C@H](CO)[C@@H](O)[C@H](O)[C@H]2O)[C@@H](OC(=O)/C=C/c2ccc(O)cc2)[C@@H]1O` [LAPATHOSIDE D], in data set [1], the viability at 500 molar ratio was above 80%. For the same molecule, in data set [2], the viability at 100 molar ratio was above 80%. In addition, the Activity in data set [3] worked out at 10.5%; in data set [4], 38.3%; in data set [6], 100%; in data set [7] it was 71.4%. For the same molecule, the viability at 1000 molar ratio in data set [5] amounted to 70%. Further, the viability at 10 molar ratio in data set [8] was above 80%.

On to `COC(=O)/C=C/c1ccc(O)cc1` [METHYL P-HYDROXYCINNAMATE], for which the viability at 500 molar ratio in data set [1] is above 80%. Moreover, the viability at 100 molar ratio in data set [2] was above 80%. Moreover, the Activity in data set [3] was 15.7%; in data set [4] it was 42.6%; in data set [6] it was 100%; in data set [7], 77.5%. Besides, the viability at 1000 molar ratio in data set [5] is 70%. For the same molecule, the viability at 10 molar ratio in data set [8] was above 80%.

Consider `CC[C@H](CC[C@@H](C)[C@H]1CC[C@H]2[C@@H]3C(=O)C=C4C[C@@H](O)CC[C@]4(C)[C@H]3CC[C@]12C)C(C)C`, for which the viability at 500 molar ratio in data set [1] is above 80%. Moreover, the viability at 100 molar ratio in data set [2] was above 80%. Also, the Activity is 11.5% in data set [3], 42.8% in data set [4], 100% in data set [6] and 71.5% in data set [7]. Further, in data set [5], the viability at 1000 molar ratio came out at 60%. Moreover, the viability at 10 molar ratio in data set [8] is above 80%.

Turning to `COc1cc(/C=C/C(=O)OC[C@H]2O[C@H](O[C@]3(CO)O[C@H](COC(=O)/C=C/c4ccc(O)cc4)[C@@H](O)[C@@H]3OC(=O)/C=C/c3ccc(O)cc3)[C@H](O)[C@@H](O)[C@@H]2O)ccc1O` [LAPATHOSIDE C], the viability at 500 molar ratio in data set [1] is above 80%. For the same molecule, the viability at 100 molar ratio in data set [2] was above 80%. Besides, the Activity in data set [3] was found to be 33.6%; in data set [4] it was 59%; in data set [6], 100%; in data set [7] it was 83.5%. The viability at 1000 molar ratio in data set [5] is 70%. Also, in data set [8], the viability at 10 molar ratio was above 80%.
